Assay results from publication PMC3462166 (Journal of the American Chemical Society, 2012).
Where “and” joins values, the source holds several entries; their conditions need not be identical. Equal values may be shown once. One block for each compound: values may come before it.

Legend:
[1] = test system: CD22 (Siglec-2) on B cells; conditions: ligand targeting chemotherapeutic loaded liposomes; cited from earlier work
murine Sn = murine Sn (Mus musculus, UniProt Q62230); conditions: inhibition of mSn-Fc chimera binding to natural-ligand beads; triplicate, ± SD
Outline: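 Magnetic beads coated with Neu5Acα2-3Galβ1-4GlcNAc were bound by murine sialoadhesin-Fc chimera in the presence of serial dilutions of competitor (9-N-acyl sialoside analogs). Displacement of bead-bound chimera was read by flow cytometry, and IC50 was taken as the concentration needed to displace the bound chimera. Titrations were run in triplicate, with SD from three independent measurements.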

Sn [2] = conditions: liposomes decorated with the ligand; cited from earlier work
Sn expressing cells = conditions: liposomes decorated with the ligand; cited from earlier work
Sn [3] = conditions: natural ligand in a comparable assay; cited from earlier work

Sequence of murine Sn (Q62230 20-136 limits assumed): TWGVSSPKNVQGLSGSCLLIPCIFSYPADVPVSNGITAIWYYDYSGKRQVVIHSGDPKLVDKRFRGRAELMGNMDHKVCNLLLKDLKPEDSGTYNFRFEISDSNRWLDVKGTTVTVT

Compound: 9-N-biphenylcarbamoyl-Neu5Acα2-6Galβ1-4GlcNAc [6′-^BPCNeu5Ac]
survival in murine model of human B cell lymphoma [1]: prolong life

IC50 (murine Sn): 4.8 µM and 4.82 µM
Compound: CC(=O)NC1C(O)OC(CO)C(OC2OC(CO)C(O)C(OC3(C(=O)O)CC(O)C(NC(C)=O)C(C(O)C(O)CNC(=O)c4ccc(-c5ccccc5)cc4)O3)C2O)C1O (stereo not drawn) [Compound 1, 9-N-biphenylcarbamoyl-Neu5Acα2-3Galβ1-4GlcNAc]
selectivity for in vivo targeting (Sn [2]): not sufficiently selective | targeting of Sn expressing cells in vitro (Sn expressing cells): capable of targeting Sn expressing cells in vitro

IC50 (murine Sn): 0.38 ± 0.04 µM
Compound: CC(=O)NC1C(O)OC(CO)C(OC2OC(CO)C(O)C(OC3(C(=O)O)CC(O)C(NC(C)=O)C(C(O)C(O)CNC(=O)c4cc5c(s4)-c4ccccc4OC5)O3)C2O)C1O (stereo not drawn) [Compound 2, 9-N-(4H-thieno[3,2-c]chromene-2-carbamoyl)-Neu5Acα 2-3Galβ1-4GlcNAc]

Compound: Neu5Acα2-3Galβ1-4GlcNAc
IC50 (Sn [3]): 1300 µM
